{"source": "ChEMBL document CHEMBL1821604", "about": "“Anticancer activity and cDNA microarray studies of a (RS)-1,2,3,5-tetrahydro-4,1-benzoxazepine-3-yl]-6-chloro-9H-purine, and an acyclic (RS)-O,N-acetalic 6-chloro-7H-purine” (Eur J Med Chem, 2011)", "assay_type_in_all_cases": "functional", "key": {"MCF7 [1]": {"tested_on": "MCF7", "assay": "Upregulation of MGC2474 gene expression in human MCF7 cells at IC50 after 48 hrs by cDNA microarray technique relative to control"}, "MCF7 [2]": {"tested_on": "MCF7", "assay": "Down regulation of KIF3B gene expression in human MCF7 cells at IC50 after 48 hrs by cDNA microarray technique relative to control", "outline": "(§1)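 Cells (8 × 10⁶) were cultured in DMEM with 10% heat-inactivated FBS at 37 °C under 5% CO₂. They were exposed for 48 h to compound at its IC₅₀, with DMSO-treated parallel cultures as controls (final DMSO ≤0.1% v/v). Total RNA was isolated by trizol/chloroform phase separation, RNeasy column cleanup and on-column DNase, then quantified by OD260/OD280. Expression was profiled by cDNA microarray relative to control.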"}, "MCF7 [3]": {"tested_on": "MCF7", "assay": "Down regulation of ZNF189 gene expression in human MCF7 cells at IC50 after 48 hrs by cDNA microarray technique relative to control"}, "MCF7 [4]": {"tested_on": "MCF7", "assay": "Down regulation of KIAA1533 gene expression in human MCF7 cells at IC50 after 48 hrs by cDNA microarray technique relative to control", "outline": "as §1"}, "HT-29 [5]": {"tested_on": "HT-29", "assay": "Down regulation of CD1B gene expression in human HT-29 cells at IC50 after 48 hrs by cDNA microarray technique relative to control", "outline": "(§2)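 8 × 10⁶ cells exposed 48 h to compound at its IC50 concentration; total RNA isolated with trizol/chloroform and RNeasy columns including on-column DNase step; RNA quantified by OD 260/280; DMSO-treated cultures as control.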"}, "HT-29 [6]": {"tested_on": "HT-29", "assay": "Upregulation of IMP-1 gene expression in human HT-29 cells at IC50 after 48 hrs by cDNA microarray technique relative to control"}, "MCF7 [7]": {"tested_on": "MCF7", "assay": "Upregulation of ZNF141 gene expression in human MCF7 cells at IC50 after 48 hrs by cDNA microarray technique relative to control"}, "HT-29 [8]": {"tested_on": "HT-29", "assay": "Upregulation of YPEL1 gene expression in human HT-29 cells at IC50 after 48 hrs by cDNA microarray technique relative to control"}, "MCF7 [9]": {"tested_on": "MCF7", "assay": "Down regulation of PARK2 gene expression in human MCF7 cells at IC50 after 48 hrs by cDNA microarray technique relative to control"}, "HT-29 [10]": {"tested_on": "HT-29", "assay": "Down regulation of TMEM27 gene expression in human HT-29 cells at IC50 after 48 hrs by cDNA microarray technique relative to control"}, "HT-29 [11]": {"tested_on": "HT-29", "assay": "Down regulation of TRPA1 gene expression in human HT-29 cells at IC50 after 48 hrs by cDNA microarray technique relative to control"}, "HT-29 [12]": {"tested_on": "HT-29", "assay": "Down regulation of FLJ25476 gene expression in human HT-29 cells at IC50 after 48 hrs by cDNA microarray technique relative to control", "outline": "as §1"}, "HT-29 [13]": {"tested_on": "HT-29", "assay": "Down regulation of COL11A1 gene expression in human HT-29 cells at IC50 after 48 hrs by cDNA microarray technique relative to control", "outline": "as §2"}, "MCF7 [14]": {"tested_on": "MCF7", "assay": "Upregulation of SMARCA1 gene expression in human MCF7 cells at IC50 after 48 hrs by cDNA microarray technique relative to control"}, "HT-29 [15]": {"tested_on": "HT-29", "assay": "Down regulation of SLC28A2 gene expression in human HT-29 cells at IC50 after 48 hrs by cDNA microarray technique relative to control"}, "MCF7 [16]": {"tested_on": "MCF7", "assay": "Upregulation of MYCN gene expression in human MCF7 cells at IC50 after 48 hrs by cDNA microarray technique relative to control"}, "HT-29 [17]": {"tested_on": "HT-29", "assay": "Down regulation of GBGT1 gene expression in human HT-29 cells at IC50 after 48 hrs by cDNA microarray technique relative to control", "outline": "as §1"}, "HT-29 [18]": {"tested_on": "HT-29", "assay": "Down regulation of HNRPAB gene expression in human HT-29 cells at IC50 after 48 hrs by cDNA microarray technique relative to control", "outline": "as §1"}, "MCF7 [19]": {"tested_on": "MCF7", "assay": "Down regulation of CCT6B gene expression in human MCF7 cells at IC50 after 48 hrs by cDNA microarray technique relative to control", "outline": "as §2"}, "HT-29 [20]": {"tested_on": "HT-29", "assay": "Down regulation of PRKAG1 gene expression in human HT-29 cells at IC50 after 48 hrs by cDNA microarray technique relative to control"}, "MCF7 [21]": {"tested_on": "MCF7", "assay": "Upregulation of CALM1 gene expression in human MCF7 cells at IC50 after 48 hrs by cDNA microarray technique relative to control"}, "HT-29 [22]": {"tested_on": "HT-29", "assay": "Down regulation of ARPC4 gene expression in human HT-29 cells at IC50 after 48 hrs by cDNA microarray technique relative to control", "outline": "as §2"}, "HT-29 [23]": {"tested_on": "HT-29", "assay": "Down regulation of DKFZp451J0118 gene expression in human HT-29 cells at IC50 after 48 hrs by cDNA microarray technique relative to control", "outline": "as §2"}, "HT-29 [24]": {"tested_on": "HT-29", "assay": "Down regulation of KELCHL gene expression in human HT-29 cells at IC50 after 48 hrs by cDNA microarray technique relative to control", "outline": "as §1"}, "HT-29 [25]": {"tested_on": "HT-29", "assay": "Down regulation of EML2 gene expression in human HT-29 cells at IC50 after 48 hrs by cDNA microarray technique relative to control", "outline": "as §1"}, "HT-29 [26]": {"tested_on": "HT-29", "assay": "Upregulation of TUBB4 gene expression in human HT-29 cells at IC50 after 48 hrs by cDNA microarray technique relative to control"}, "HT-29 [27]": {"tested_on": "HT-29", "assay": "Down regulation of IL26 gene expression in human HT-29 cells at IC50 after 48 hrs by cDNA microarray technique relative to control", "outline": "as §1"}, "HT-29 [28]": {"tested_on": "HT-29", "assay": "Down regulation of PLCB4 gene expression in human HT-29 cells at IC50 after 48 hrs by cDNA microarray technique relative to control"}, "MCF7 [29]": {"tested_on": "MCF7", "assay": "Down regulation of ZNF354A gene expression in human MCF7 cells at IC50 after 48 hrs by cDNA microarray technique relative to control"}, "MCF7 [30]": {"tested_on": "MCF7", "assay": "Upregulation of GPR132 gene expression in human MCF7 cells at IC50 after 48 hrs by cDNA microarray technique relative to control"}, "HT-29 [31]": {"tested_on": "HT-29", "assay": "Down regulation of ORM1 gene expression in human HT-29 cells at IC50 after 48 hrs by cDNA microarray technique relative to control"}, "HT-29 [32]": {"tested_on": "HT-29", "assay": "Down regulation of POLE gene expression in human HT-29 cells at IC50 after 48 hrs by cDNA microarray technique relative to control"}}, "data": [{"smiles": "COC(CN(c1ccccc1CO)S(=O)(=O)c1ccccc1[N+](=O)[O-])n1cnc2ncnc(Cl)c21", "note": "(racemic)", "values": [{"measurement": "fold change (FC)", "setting": "MCF7 [1]", "result": 2.23}, {"measurement": "fold change (FC)", "setting": "MCF7 [2]", "result": -2.14}, {"measurement": "fold change (FC)", "setting": "MCF7 [3]", "result": -2.17}, {"measurement": "fold change (FC)", "setting": "MCF7 [4]", "result": -2.09}, {"measurement": "fold change (FC)", "setting": "HT-29 [5]", "result": -2.32}, {"measurement": "fold change (FC)", "setting": "HT-29 [6]", "result": 2.88}, {"measurement": "fold change (FC)", "setting": "MCF7 [7]", "result": 4.04}, {"measurement": "fold change (FC)", "setting": "HT-29 [8]", "result": 4.71}, {"measurement": "fold change (FC)", "setting": "MCF7 [9]", "result": -2.2}, {"measurement": "fold change (FC)", "setting": "HT-29 [10]", "result": -2.99}, {"measurement": "fold change (FC)", "setting": "HT-29 [11]", "result": -3.22}, {"measurement": "fold change (FC)", "setting": "HT-29 [12]", "result": -2.11}, {"measurement": "fold change (FC)", "setting": "HT-29 [13]", "result": -2.03}, {"measurement": "fold change (FC)", "setting": "MCF7 [14]", "result": 2.91}, {"measurement": "fold change (FC)", "setting": "HT-29 [15]", "result": -3.32}]}, {"smiles": "O=C(OCC1c2ccccc2-c2ccccc21)N1CC(n2cnc3c(Cl)ncnc32)OCc2ccccc21", "note": "(racemic)", "values": [{"measurement": "fold change (FC)", "setting": "MCF7 [16]", "result": 2.98}, {"measurement": "fold change (FC)", "setting": "HT-29 [17]", "result": -2.07}, {"measurement": "fold change (FC)", "setting": "HT-29 [18]", "result": -2.45}, {"measurement": "fold change (FC)", "setting": "MCF7 [19]", "result": -3.22}, {"measurement": "fold change (FC)", "setting": "HT-29 [20]", "result": -3.98}, {"measurement": "fold change (FC)", "setting": "MCF7 [21]", "result": 2.99}, {"measurement": "fold change (FC)", "setting": "HT-29 [22]", "result": -2.07}, {"measurement": "fold change (FC)", "setting": "HT-29 [23]", "result": -2.03}, {"measurement": "fold change (FC)", "setting": "HT-29 [24]", "result": -2.02}, {"measurement": "fold change (FC)", "setting": "HT-29 [25]", "result": -2.82}, {"measurement": "fold change (FC)", "setting": "HT-29 [26]", "result": 3.23}, {"measurement": "fold change (FC)", "setting": "HT-29 [27]", "result": -2.22}, {"measurement": "fold change (FC)", "setting": "HT-29 [28]", "result": -2.11}, {"measurement": "fold change (FC)", "setting": "MCF7 [29]", "result": -2.05}, {"measurement": "fold change (FC)", "setting": "MCF7 [30]", "result": 2.1}, {"measurement": "fold change (FC)", "setting": "HT-29 [31]", "result": -2.19}, {"measurement": "fold change (FC)", "setting": "HT-29 [32]", "result": -2.12}]}]}
